Experimental data as given in ChEMBL document CHEMBL3526067, “Metabolism of bis(4-fluorobenzyl)trisulfide and its formation of hemoglobin adduct in rat erythrocytes” (Drug Metab Dispos, 2013).
Each block holds one molecule with its values, some of them ahead of it.

How the values were obtained:
[1] = Drug metabolism in Sprague-Dawley rat RBC assessed as p-FBA metabolite formation by HPLC analysis; format: ADME, cell-based; conditions: erythrocyte
Method in brief: (§1)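 BFBTS (final 50 μM) incubated at 37°C with rat RBCs diluted with an equal volume of PBS, for 5, 10, 15, 30, 45 and 60 min. For M2 (p-FBM) and M3 (p-FBA), two volumes of acetonitrile added before HPLC. BFBTS and M1 were extracted by a cited method.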

[2] = Stability of compound in phosphate buffered saline at 5 uM after 30 mins by HPLC analysis in presence of cysteine; format: physicochemical; conditions: buffer, 0.5 h
[3] = Drug metabolism in phosphate buffered saline assessed as p-FBM metabolite formation at 5 uM by HPLC analysis in presence of GSH; format: physicochemical; conditions: buffer
Blood [4] = test: Drug metabolism in Sprague-Dawley rat whole blood assessed as p-FBM metabolite formation by HPLC analysis; format: ADME, tissue-based
[5] = Drug recovery in Sprague-Dawley rat plasma at 64 uM after 2 hrs by HPLC analysis; format: ADME, cell-free; conditions: read-out: Drug recovery
Method in brief: (§2)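 Recovery test: BFBTS 64 μM incubated for 2 h with rat whole blood, plasma (3,000 g, 10 min) or PBS-washed RBCs. Liquid-liquid extraction, then HPLC; recovery compared across the three matrices.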

[6] = Drug level in Sprague-Dawley rat RBC treated with p-FBM by HPLC analysis; format: ADME, cell-based; conditions: erythrocyte
Method in brief: (§3)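 Male Sprague-Dawley rat RBCs (200–220 g rats), washed three times with PBS pH 7.4 and resuspended in PBS, incubated separately with each metabolite. Metabolites confirmed against authentic standards.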

Blood [7] = test: Drug metabolism in Sprague-Dawley rat whole blood assessed as p-FBA metabolite formation at 50 uM by UPLC-MS/MS analysis; format: ADME, tissue-based
Method in brief: (§4)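 p-FBA in rat whole blood incubated with BFBTS, measured by UPLC-MS. 0.1% formic acid/acetonitrile gradient at 0.2 ml/min, column 25°C. Capillary 3.30 kV, cone 31 V, source 150°C, desolvation 350°C.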

[8] = Drug metabolism in phosphate buffered saline assessed as BFBDS metabolite formation at 5 uM by HPLC analysis in presence of cysteine; format: physicochemical; conditions: buffer
[9] = Stability of compound in phosphate buffered saline at 5 uM after 30 mins by HPLC analysis in presence of coenzyme A; format: physicochemical; conditions: buffer, 0.5 h
Blood [10] = test: Drug metabolism in Sprague-Dawley rat whole blood assessed as p-FBA metabolite formation by HPLC analysis; format: ADME, tissue-based
[11] = Drug metabolism in phosphate buffered saline assessed as BFBDS metabolite formation at 5 uM by HPLC analysis in presence of N-acetyl cysteine; format: physicochemical; conditions: buffer
[12] = Drug metabolism in Sprague-Dawley rat RBC assessed as BFBDS metabolite formation by HPLC analysis; format: ADME, cell-based; conditions: erythrocyte; method in brief: as §1
Blood [13] = test: Drug metabolism in Sprague-Dawley rat whole blood assessed as BFBDS metabolite formation at 50 uM by GC/MS analysis; format: ADME, tissue-based
[14] = Drug recovery in Sprague-Dawley rat RBC at 64 uM after 2 hrs by HPLC analysis; format: ADME, cell-based; conditions: erythrocyte; method in brief: as §2
[15] = Drug recovery in Sprague-Dawley rat whole blood at 64 uM after 2 hrs by HPLC analysis; format: ADME, tissue-based; conditions: read-out: Drug recovery; method in brief: as §2
[16] = Drug level in Sprague-Dawley rat RBC treated with BFBDS by HPLC analysis; format: ADME, cell-based; conditions: erythrocyte; method in brief: as §3
Blood [17] = test: Drug metabolism in Sprague-Dawley rat whole blood assessed as p-FBM metabolite formation at 50 uM by GC/MS analysis; format: ADME, tissue-based
[18] = Stability of compound in phosphate buffered saline at 5 uM after 30 mins by HPLC analysis in presence of GSH; format: physicochemical; conditions: buffer, 0.5 h
[19] = Drug metabolism in phosphate buffered saline assessed as p-FBM metabolite formation at 5 uM by HPLC analysis in presence of cysteine; format: physicochemical; conditions: buffer
[20] = Half life in Sprague-Dawley rat diluted RBC at 25 uM by HPLC analysis; format: ADME, cell-based, Erythrocyte; conditions: diluted red blood cells (RBC)
Method in brief: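 BFBTS incubated with diluted rat RBCs (10^8/ml) for 1.5, 3, 5, 10 and 15 min. After extraction, BFBTS measured by HPLC. Half-life from nonlinear regression of concentration-time data; n = 3, means with SD.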

[21] = Stability in Sprague-Dawley rat RBC at 5 uM incubated for 1 hr after 5 mM thiol residue blocking agent iodoacetamide challenge by HPLC analysis; format: ADME, cell-based; conditions: erythrocyte
[22] = Half life in Sprague-Dawley rat diluted RBC at 1 uM by HPLC analysis; format: ADME, cell-based, Erythrocyte; conditions: diluted red blood cells (RBC)
[23] = Drug metabolism in Sprague-Dawley rat RBC assessed as rapid p-FBM metabolite formation at 50 uM by HPLC analysis; format: ADME, cell-based; conditions: erythrocyte; method in brief: as §1
[24] = Drug metabolism in Sprague-Dawley rat RBC assessed as p-FBM metabolite formation by HPLC analysis; format: ADME, cell-based; conditions: erythrocyte; method in brief: as §1
[25] = Drug level in Sprague-Dawley rat RBC treated with p-FBA by HPLC analysis; format: ADME, cell-based; conditions: erythrocyte
[26] = Drug metabolism in phosphate buffered saline assessed as BFBDS metabolite formation at 5 uM by HPLC analysis in presence of GSH; format: physicochemical; conditions: buffer
[27] = Stability of compound in phosphate buffered saline at 5 uM after 30 mins by HPLC analysis in presence of N-acetyl cysteine; format: physicochemical; conditions: buffer, 0.5 h
[28] = Drug metabolism in phosphate buffered saline assessed as p-FBM metabolite formation at 5 uM by HPLC analysis in presence of coenzyme A; format: physicochemical; conditions: buffer
Blood [29] = test: Drug metabolism in Sprague-Dawley rat whole blood assessed as BFBDS metabolite formation by HPLC analysis; format: ADME, tissue-based
[30] = Drug metabolism in Sprague-Dawley rat RBC assessed as p-FBA metabolite formation at slow rate at 50 uM by HPLC analysis; format: ADME, cell-based; conditions: erythrocyte; method in brief: as §1
[31] = Drug metabolism in Sprague-Dawley rat RBC assessed as BFBTS formation by HPLC analysis; format: ADME, cell-based; conditions: erythrocyte; method in brief: as §1
Blood [32] = test: Drug level in Sprague-Dawley rat whole blood treated with BFBTS at 50 uM by UPLC-MS/MS analysis; format: ADME, tissue-based; method in brief: as §4
Blood [33] = test: Retention time in Sprague-Dawley rat whole blood treated with 50 uM Bis(4-fluorobenzyl)trisulfide after 15 mins by HPLC analysis; format: ADME, tissue-based; conditions: 0.25 h
Blood [34] = test: Drug level in Sprague-Dawley rat whole blood treated with BFBTS by HPLC analysis; format: ADME, tissue-based
[35] = Drug level in Sprague-Dawley rat RBC treated with BFBTS by HPLC analysis; format: ADME, cell-based; conditions: erythrocyte; method in brief: as §3
Blood [36] = test: Drug level in Sprague-Dawley rat whole blood treated with BFBTS at 50 uM after 15 mins by HPLC analysis; format: ADME, tissue-based; conditions: 0.25 h
Blood [37] = test: Drug level in Sprague-Dawley rat whole blood treated with BFBTS at 50 uM by GC/MS analysis; format: ADME, tissue-based
[38] = Drug metabolism in phosphate buffered saline treated with BFBTS at 5 uM by HPLC analysis in presence of N-acetyl cysteine; format: physicochemical; conditions: buffer
[39] = Drug metabolism in phosphate buffered saline treated with BFBTS at 5 uM by HPLC analysis in presence of coenzyme A; format: physicochemical; conditions: buffer
[40] = Drug level in phosphate buffered saline treated with BFBTS at 5 uM by HPLC analysis in presence of GSH; format: physicochemical; conditions: buffer
[41] = Drug metabolism in phosphate buffered saline treated with BFBTS at 5 uM by HPLC analysis in presence of cysteine; format: physicochemical; conditions: buffer
[42] = Drug level in phosphate buffered saline treated with BFBTS at 5 uM at pH 7.4 after 30 mins by LC-MS analysis in presence of GSH; format: physicochemical; conditions: buffer, pH 7.4, 0.5 h
Method in brief: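 BFBTS 5 μM incubated with GSH 0.5 mM in PBS pH 7.4 for 30 min. Two volumes of acetonitrile added, then HPLC and LC-MS to identify reaction products.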

Compound: Fc1ccc(CSSSCc2ccc(F)cc2)cc1
Drug metabolism [1]: metabolite_detected
Stability [2]: Unstable
Drug metabolism [3]: metabolite_detected
Drug metabolism (Blood [4]): metabolite_detected
remaining at 2 h, 64 µM [5]: 13%
Drug metabolism [6]: metabolite_not_detected
Drug metabolism (Blood [7]): metabolite_detected
Drug metabolism [8]: metabolite_detected
Stability [9]: Unstable
Drug metabolism (Blood [10]): metabolite_detected
Drug metabolism [11]: metabolite_detected
Drug metabolism [12]: metabolite_detected
Drug metabolism (Blood [13]): metabolite_detected
Drug recovery [14]: Not Active
remaining at 2 h, 64 µM [15]: 2.54%
Drug metabolism [16]: metabolite_not_detected
Drug metabolism (Blood [17]): metabolite_detected
Stability [18]: Unstable
Drug metabolism [19]: metabolite_detected
half-life at 25 µM [20]: 24 s
Stability [21]: Stable
half-life at 1 µM [22]: < 30 s
Drug metabolism [23]: metabolite_detected
Drug metabolism [24]: metabolite_detected
Drug metabolism [25]: metabolite_not_detected
Drug metabolism [26]: metabolite_detected
Stability [27]: Unstable
Drug metabolism [28]: metabolite_detected
Drug metabolism (Blood [29]): metabolite_detected
Drug metabolism [30]: metabolite_detected

Compound: N[C@@H](CCC(=O)N[C@@H](CSSCc1ccc(F)cc1)C(=O)NCC(=O)O)C(=O)O
Drug uptake [42]: metabolite_detected

Other lines, results leading:

Drug metabolism [6]: metabolite_detected
Drug metabolism [31]: metabolite_not_detected
Drug metabolism [12]: metabolite_not_detected
Drug metabolism [16]: metabolite_detected
Drug metabolism (Blood [32]): metabolite_detected
Retention_time (Blood [33]): 8.15 min
Drug metabolism [24]: metabolite_not_detected
Drug metabolism (Blood [34]): metabolite_detected
Drug metabolism [35]: metabolite_detected
Drug metabolism (Blood [36]): metabolite_detected
Compound: O=C(O)c1ccc(F)cc1

Drug metabolism (Blood [37]): metabolite_detected
Drug metabolism [1]: metabolite_detected
Drug metabolism [31]: metabolite_not_detected
Drug metabolism [12]: metabolite_detected
Drug metabolism [38]: metabolite_detected
Drug metabolism [16]: metabolite_detected
Drug metabolism [39]: metabolite_detected
Retention_time (Blood [33]): 24.66 min
Drug metabolism [40]: metabolite_detected
Drug metabolism [25]: metabolite_not_detected
Drug metabolism (Blood [34]): metabolite_detected
Drug metabolism [35]: metabolite_detected
Drug metabolism [41]: metabolite_detected
Drug metabolism (Blood [36]): metabolite_detected
Compound: Fc1ccc(CS)cc1

Drug metabolism (Blood [37]): metabolite_detected
Drug metabolism [1]: metabolite_detected
Drug metabolism [6]: metabolite_detected
Drug metabolism [31]: metabolite_not_detected
Drug metabolism [38]: metabolite_detected
Drug metabolism [39]: metabolite_detected
Retention_time (Blood [33]): 38.89 min
Drug metabolism [40]: metabolite_detected
Drug metabolism [24]: metabolite_detected
Drug metabolism [25]: metabolite_not_detected
Drug metabolism (Blood [34]): metabolite_detected
Drug metabolism [35]: metabolite_detected
Drug metabolism [41]: metabolite_detected
Drug metabolism (Blood [36]): metabolite_detected
Compound: Fc1ccc(CSSCc2ccc(F)cc2)cc1
